# From ChEMBL document CHEMBL3351594, “Cytotoxic dimeric epipolythiodiketopiperazines from the ascomycetous fungus Preussia typharum” (J Nat Prod, 2014)
# Calls of active or inactive are those of the source. The calls are words filed in the database; no cut-off is given here.
# Columns and labels:
# 786-0 = assay: Cytotoxicity against human 786-0 cells by SRB method; assay type: functional
# Outline: (§1)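 NCI-60 in vitro drug screening panel. Values are the molar concentrations giving 50% growth inhibition (GI50) and total growth inhibition (TGI).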
# [1] = Cytotoxicity against human SKOV3 cells by SRB method; assay type: functional; conditions: SK-OV-3
# Outline: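 SRB assay in SK-OV-3 cells; percent cell growth per Boyd et al.; GI50, TGI and LC50 fitted from dose–response curves of percent growth; mean ± SE, n = 3 or 4 independent experiments.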
# [2] = Cytotoxicity against human P-gp expressing SKOV3-M6/6 cells by SRB assay; assay type: functional
# Outline: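 SRB assay in SK-OV-3/MDR-1-6/6 cells, a single-cell clone of SKOV-3/MDR1 (P-gp). Percent cell growth follows Boyd et al. GI50 was derived from dose–response curves of percent growth. Results are mean ± SE of n = 3 or 4 independent experiments. Relative resistance is calculated against parental SK-OV-3.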
# [3] = Cytotoxicity against human Hs578T cells by SRB method; assay type: functional; conditions: Hs-578T; outline: as §1
# ACHN = assay: Cytotoxicity against human ACHN cells by SRB method; assay type: functional; outline: as §1
# DU-145 = assay: Cytotoxicity against human DU145 cells by SRB method; assay type: functional; outline: as §1
# NCI-H226 = assay: Cytotoxicity against human NCI-H226 cells by SRB method; assay type: functional; outline: as §1
# Mus musculus = assay: Toxicity in athymic nude mouse xenografted with human UACC62 cells assessed as rapid and persistent weight loss at 2 mg/kg, ip; assay type: organism-based, UACC-62; parameters: dose 2 mg/kg, route intraperitoneal; conditions: in vivo
# SNB-19 = assay: Cytotoxicity against human SNB19 cells by SRB method; assay type: functional
# Outline: (§2)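 NCI-60 in vitro screen panel of human tumor lines; GI50 (molar concentration giving 50% growth inhibition) and TGI (total growth inhibition) taken from dose–response data.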
# [4] = Cytotoxicity against human HCT15 cells by SRB method; assay type: functional; outline: as §1
# mTORC1 (Homo sapiens) = mTORC1 (Homo sapiens) (UniProt P42345+Q8N122+Q9BVC4); assay: Inhibition of mTORC1 in human HeLa cells assessed as inhibition of S6 kinase phosphorylation at T389 up to 100 nM after 30 mins by Western blotting analysis; assay type: cell-based
# Outline: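 HeLa whole-cell lysates after vehicle or compound treatment; equal protein on SDS-PAGE, PVDF blot probed for S6 kinase, P-T389-S6 kinase and actin, ECL detection.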
# HOP-92 = assay: Cytotoxicity against human HOP92 cells by SRB method; assay type: functional; outline: as §1
# NCI-H522 = assay: Cytotoxicity against human NCI-H522 cells by SRB method; assay type: functional; outline: as §1
# SK-MEL-5 = assay: Cytotoxicity against human SK-MEL-5 cells by SRB method; assay type: functional; outline: as §2
# [5] = Cytotoxicity against human HCT116 cells by SRB method; assay type: functional; outline: as §1
# [6] = Cytotoxicity against human OVCAR3 cells by SRB method; assay type: functional; outline: as §1
# RPMI-8226 = assay: Cytotoxicity against human RPMI8226 cells by SRB method; assay type: functional; outline: as §1
# HT-29 = assay: Cytotoxicity against human HT-29 cells by SRB method; assay type: functional; outline: as §1
# A498 = assay: Cytotoxicity against human A498 cells by SRB method; assay type: functional; outline: as §1
# HeLa [7] = assay: Increase in H3K9 methylation in human HeLa cells assessed as high H3K9me3 expression at 200 nM after 1 to 24 hrs by immunoblotting analysis; assay type: functional, cell-based
# Outline: (§3)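 HeLa cells treated with vehicle or 200 nM for 1–24 h; log-phase cells lysed with protease inhibitors, equal protein by SDS-PAGE, PVDF transfer, probed for H3K9me3 and actin, ECL detection.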
# CAKI-1 = assay: Cytotoxicity against human Caki1 cells by SRB method; assay type: functional; outline: as §1
# [8] = Cytotoxicity against human NCI-ADR-RES cells by SRB method; assay type: functional; outline: as §1
# U-251 = assay: Cytotoxicity against human U251 cells by SRB method; assay type: functional; outline: as §2
# M14 = assay: Cytotoxicity against human M14 cells by SRB method; assay type: functional; outline: as §1
# MOLT-4 = assay: Cytotoxicity against human MOLT4 cells by SRB method; assay type: functional; outline: as §1
# [9] = Cytotoxicity against human EKVX cells by SRB method; assay type: functional; outline: as §1
# IGROV-1 = assay: Cytotoxicity against human IGROV1 cells by SRB method; assay type: functional; outline: as §1
# MDA-MB-435 = assay: Cytotoxicity against human MDA-MB-435 cells by SRB method; assay type: functional; outline: as §1
# HeLa [10] = assay: Inhibition of Histone-lysine N-methyltransferase Su(var)3-9 in human HeLa cells assessed as high H3K9me3 expression at 200 nM after 1 to 24 hrs by immunoblotting analysis; assay type: cell-based; outline: as §3
# T47D = assay: Cytotoxicity against human T47D cells by SRB method; assay type: functional; outline: as §2
# MDA-MB-231 = assay: Cytotoxicity against human MDA-MB-231 cells by SRB method; assay type: functional; outline: as §1
# [11] = Toxicity in ip dosed athymic nude mouse xenografted with human UACC62 cells administered every 4 days; assay type: organism-based, UACC-62; conditions: in vivo
# Outline: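 Female athymic nude mice received 2 × 10^6 UACC-62 cells sc into each flank and were randomized at a median tumor volume of 150 mm3 (n = 5/group). Compound was given ip in DMSO–Cremophor (1:1) diluted in 200 μL DPBS (final ≤2.5%). Dose-tolerance testing used 10, 2 and 1.5 mg/kg (every 4 days). Mice were weighed daily for weight loss.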
# [12] = read-out: LC50 (the source's name)
# Chain of mTORC1 (Homo sapiens) (Q8N122 whole entry, looked up, other chains not shown): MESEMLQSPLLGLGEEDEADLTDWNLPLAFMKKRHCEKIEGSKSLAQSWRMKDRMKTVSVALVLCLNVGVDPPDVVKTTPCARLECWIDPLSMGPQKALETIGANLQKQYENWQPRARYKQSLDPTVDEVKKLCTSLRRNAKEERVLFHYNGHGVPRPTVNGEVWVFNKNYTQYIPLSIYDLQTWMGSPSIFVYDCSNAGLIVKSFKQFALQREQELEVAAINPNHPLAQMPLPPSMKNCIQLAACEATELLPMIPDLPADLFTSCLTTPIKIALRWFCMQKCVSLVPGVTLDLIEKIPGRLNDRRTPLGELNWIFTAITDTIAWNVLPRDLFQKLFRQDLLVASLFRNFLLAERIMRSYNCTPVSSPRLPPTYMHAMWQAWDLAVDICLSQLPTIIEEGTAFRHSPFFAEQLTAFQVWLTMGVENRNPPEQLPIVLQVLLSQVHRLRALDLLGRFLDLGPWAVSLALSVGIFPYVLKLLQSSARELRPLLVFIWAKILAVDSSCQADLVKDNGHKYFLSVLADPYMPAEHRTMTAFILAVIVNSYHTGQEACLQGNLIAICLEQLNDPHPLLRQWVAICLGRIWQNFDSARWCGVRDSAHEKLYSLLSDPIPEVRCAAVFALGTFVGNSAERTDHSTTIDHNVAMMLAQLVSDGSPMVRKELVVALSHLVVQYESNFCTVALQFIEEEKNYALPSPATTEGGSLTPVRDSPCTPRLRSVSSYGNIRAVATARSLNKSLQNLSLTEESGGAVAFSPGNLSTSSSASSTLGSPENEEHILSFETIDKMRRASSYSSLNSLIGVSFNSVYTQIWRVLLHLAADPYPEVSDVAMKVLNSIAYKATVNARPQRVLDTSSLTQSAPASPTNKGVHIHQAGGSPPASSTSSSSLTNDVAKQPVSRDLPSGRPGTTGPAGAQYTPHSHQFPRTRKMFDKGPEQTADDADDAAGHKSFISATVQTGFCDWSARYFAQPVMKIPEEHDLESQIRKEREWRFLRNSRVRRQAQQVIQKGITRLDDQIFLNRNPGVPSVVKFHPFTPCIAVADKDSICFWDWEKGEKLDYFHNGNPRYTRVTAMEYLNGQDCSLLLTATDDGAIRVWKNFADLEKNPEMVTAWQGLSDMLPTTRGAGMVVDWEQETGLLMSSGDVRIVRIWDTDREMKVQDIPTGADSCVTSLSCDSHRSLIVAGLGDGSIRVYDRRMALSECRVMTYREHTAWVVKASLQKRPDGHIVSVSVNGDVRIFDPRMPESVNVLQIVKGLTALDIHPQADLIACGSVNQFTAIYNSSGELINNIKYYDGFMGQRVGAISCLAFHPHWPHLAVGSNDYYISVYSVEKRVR
# Chain of mTORC1 (Homo sapiens) (Q9BVC4 whole entry, looked up, other chains not shown): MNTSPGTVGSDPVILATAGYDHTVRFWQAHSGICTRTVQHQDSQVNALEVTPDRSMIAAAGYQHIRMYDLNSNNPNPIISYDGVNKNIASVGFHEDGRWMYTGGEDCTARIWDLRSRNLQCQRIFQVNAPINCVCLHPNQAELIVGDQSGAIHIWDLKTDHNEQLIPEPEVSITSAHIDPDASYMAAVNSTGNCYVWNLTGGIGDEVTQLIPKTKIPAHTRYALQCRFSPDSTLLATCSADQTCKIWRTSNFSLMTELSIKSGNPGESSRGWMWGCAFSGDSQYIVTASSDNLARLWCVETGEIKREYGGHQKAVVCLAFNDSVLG
smiles,measurement,setting,value
CC(C)[C@@]12SS[C@]3(C(=O)N1C)[C@@H](O)[C@]1(C45c6ccccc6N[C@H]4N4C(=O)[C@@]6(CO)SS[C@@]4(C(=O)N6C)[C@H]5O)c4ccccc4N[C@@H]1N3C2=O (stereo partly drawn),GI50,786-0,11.7 nM
same,TGI,786-0,26.3 nM
same,CC50,786-0; [12],70.8 nM
same,GI50,[1],11.5 nM
same,LC50,[1],190 nM
same,TGI,[1],33.9 nM
same,GI50,[2],33 nM
same,GI50,[3],26.3 nM
same,TGI,[3],447 nM
same,GI50,ACHN,15.5 nM
same,TGI,ACHN,60.3 nM
same,CC50,ACHN; [12],234 nM
same,GI50,DU-145,14.8 nM
same,TGI,DU-145,53.7 nM
same,CC50,DU-145; [12],200 nM
same,GI50,NCI-H226,10 nM
same,TGI,NCI-H226,24 nM
same,CC50,NCI-H226; [12],72.4 nM
same,Activity,Mus musculus,Toxic
same,GI50,SNB-19,112 nM
same,TGI,SNB-19,513 nM
same,CC50,SNB-19; [12],1660 nM
same,GI50,[4]; HCT-15,17 nM
same,TGI,[4]; HCT-15,89.1 nM
same,CC50,"[4]; HCT-15, read-out: LC50 (the source's name)",479 nM
same,inhibition,mTORC1 (Homo sapiens),inactive
same,GI50,HOP-92,11 nM
same,TGI,HOP-92,28.8 nM
same,CC50,HOP-92; [12],112 nM
same,GI50,NCI-H522,8.5 nM
same,TGI,NCI-H522,17.8 nM
same,CC50,NCI-H522; [12],38 nM
same,GI50,SK-MEL-5,14.8 nM
same,TGI,SK-MEL-5,57.5 nM
same,CC50,SK-MEL-5; [12],151 nM
same,GI50,[5]; HCT-116,12.3 nM
same,TGI,[5]; HCT-116,51.3 nM
same,CC50,"[5]; HCT-116, read-out: LC50 (the source's name)",162 nM
same,GI50,[6]; OVCAR-3,10.7 nM
same,TGI,[6]; OVCAR-3,26.3 nM
same,CC50,"[6]; OVCAR-3, read-out: LC50 (the source's name)",85.1 nM
same,GI50,RPMI-8226,12.3 nM
same,TGI,RPMI-8226,34.7 nM
same,CC50,RPMI-8226; [12],> 50000 nM
same,GI50,HT-29,5.6 nM
same,TGI,HT-29,13.5 nM
same,CC50,HT-29; [12],32.4 nM
same,GI50,A498,9.8 nM
same,TGI,A498,28.2 nM
same,CC50,A498; [12],105 nM
same,Activity,HeLa [7],Active
same,GI50,CAKI-1,8.7 nM
same,TGI,CAKI-1,22.4 nM
same,CC50,CAKI-1; [12],85.1 nM
same,GI50,[8],33.9 nM
same,TGI,[8],120 nM
same,CC50,[8]; [12],355 nM
same,GI50,U-251,17.8 nM
same,TGI,U-251,61.7 nM
same,CC50,U-251; [12],178 nM
same,GI50,M14,13.5 nM
same,TGI,M14,53.7 nM
same,CC50,M14; [12],182 nM
same,GI50,MOLT-4,13.2 nM
same,TGI,MOLT-4,67.6 nM
same,CC50,MOLT-4; [12],> 50000 nM
same,GI50,[9],28.2 nM
same,TGI,[9],257 nM
same,CC50,[9]; [12],2040 nM
same,GI50,IGROV-1,24.5 nM
same,TGI,IGROV-1,100 nM
same,CC50,IGROV-1; [12],339 nM
same,GI50,MDA-MB-435,10.7 nM
same,TGI,MDA-MB-435,28.8 nM
same,CC50,MDA-MB-435; [12],120 nM
same,inhibition,HeLa [10],inactive
same,GI50,T47D,9.1 nM
same,TGI,T47D,26.3 nM
same,CC50,T47D; [12],102 nM
same,GI50,MDA-MB-231,18.6 nM
same,TGI,MDA-MB-231,70.8 nM
same,CC50,MDA-MB-231; [12],324 nM
same,MTD at 96 h,[11],1.5 mg/kg
